Test results from publication PMC5741288 (Pain Reports, 2016).

System: dermal blood flow (flare)
Test: Topical capsaicin alone, flare response in anesthetized rats
Type: in vivo, Sprague Dawley rats
Method in brief: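 Isoflurane-anaesthetised rats had clipped lower abdominal skin and an O-ring placed by a preliminary Doppler image. Capsaicin (0.1–3 mg) or vehicle (30% ethanol, Tween, sterile water) was pipetted into the ring. Dermal blood flow was scanned by laser Doppler imager every 15 min for 120 min. Change from baseline flux was computed every 15 min.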

Structure (SMILES): COc1cc(CNC(=O)CCCC/C=C/C(C)C)ccc1O [Capsaicin]
- Flare response (0.1 mg topical): did not produce any increase in flare
- Flare response (0.3 mg topical, peaked 30 minutes after application): transient increase in flare
- Flare response (1 mg topical, larger concentrations did not increase flare further): greatest amount of flare
